In ChEMBL document CHEMBL1144100, “Homo- and nor-plakotenin, new carboxylic acids from the Palauan sponge Plakortis lita” (1999):
Calls of active or inactive are those of the source. No cut-off for these calls is given here.

What was measured:
[1] = Antiproliferative activity against rheumatoid synovial fibroblasts assessed as inhibition of PDGF-BB-induced DNA synthesis at 1 ug/mL treated 15 mins before PDGF-BB challenge by [3H]thymidine incorporation assay; format: functional
Method in brief: (§1)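 Rheumatoid synovial fibroblasts plated at 1.2 × 10^4 cells/well in EMEM with 10% heat-inactivated FBS and penstrep, allowed to adhere 6 h at 37 °C, 5% CO2. Then serum-arrested 24 h in 0.2% FBS. Compounds added in DMSO (0.5% final) for 15 min at room temperature, then 1 nM PDGF-BB in 10% FBS medium for 24 h. Pulsed with 0.5 µCi/well [3H]-thymidine for 24 h, trypsin/EDTA-detached, harvested, scintillation counted versus controls.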

[2] = Antiproliferative activity against rheumatoid synovial fibroblasts assessed as inhibition of PDGF-BB-induced DNA synthesis at 0.1 ug/mL treated 15 mins before PDGF-BB challenge by [3H]thymidine incorporation assay; format: functional; method in brief: as §1

| Structure (SMILES) | inhibition (INH) [1] [%] | Activity [2] | inhibition at 1 µg/mL [1] [%] |
| --- | --- | --- | --- |
| CCC1=C[C@@H](c2ccccc2)[C@@](/C=C(\C)C(=O)O)(CC)[C@H]2[C@H]1[C@H](C)C[C@H]2C [listing 1 of 2 here] | 73.5 |  |  |
| CCC1=C[C@@H](c2ccccc2)[C@@](/C=C(\C)C(=O)[O-])(CC)[C@H]2[C@H]1[C@H](C)C[C@H]2C.[Na+] | 27.8 |  |  |
| CC[C@@]1(/C=C(\C)C(=O)O)[C@H]2[C@H](C(C)=C[C@H]1c1ccccc1)[C@H](C)C[C@H]2C |  | inactive |  |
| CC[C@@]1(/C=C(\C)C(=O)[O-])[C@H]2[C@H](C(C)=C[C@H]1c1ccccc1)[C@H](C)C[C@H]2C.[Na+] [PLAKOTENIN SODIUM SALT] | 35.7 |  |  |
| CC[C@@]1(/C=C(\C)C(=O)O)[C@H]2[C@H](C(C)=C[C@H]1c1ccccc1)[C@H](C)C[C@H]2C [PLAKOTENIN] | 76.8 |  |  |
| CCC1=C[C@@H](c2ccccc2)[C@@](/C=C(\C)C(=O)O)(CC)[C@H]2[C@H]1[C@H](C)C[C@H]2C [listing 2 of 2 here] |  | inactive |  |
| CC1=C[C@@H](c2ccccc2)[C@](C)(/C=C(\C)C(=O)O)[C@H]2[C@H]1[C@H](C)C[C@H]2C |  | inactive | 0 |
